The record followed here is ChEMBL document CHEMBL5523695, “Discovery of small molecule benzothiazole and indole derivatives tackling tau 2N4R and α-synuclein fibrils” (Bioorg Med Chem, 2024).

Data set [1] concerns the target T1, Microtubule-associated protein tau (Homo sapiens, UniProt P10636). The experiment in a line: Inhibition of tau 2N4R (unknown origin) aggregation expressed in Escherichia coli Rosetta BL21 cells assessed as reduction in oligomer formation at 50 to 200 uM incubated for 10 mins in presence of 53W light exposure for 60 sec by PICUP assay. To be noted: dose 50-200 µM. Summed up:
(§1)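 Tau 2N4R or 0N4R, expressed in-house from a pET30a construct in E. coli Rosetta BL21 and purified by heat step plus SP cation exchange, used at 10 μM in 10 mM phosphate buffer. Compound at 50, 100 and 200 μM. Ru(bpy)3 at 300 μM and APS at 6 mM, 60 s light exposure. Samples boiled at 95 °C for 10 min in reducing Laemmli buffer, then 16 % SDS-PAGE with Coomassie.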

In data set [2] the target is T1, Microtubule-associated protein tau. As to the kind of experiment: Inhibition of unfolded tau 2N4R (unknown origin) aggregation expressed in Escherichia coli Rosetta BL21 cells assessed as reduction in protein fibril formation at 100 uM measured after 72 hrs by TEM analysis. Summed up: (§2)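 Recombinant tau 2N4R (6 μM) incubated with compound at 100 μM, or 0.25 % DMSO, in 10 mM PBS pH 7.4 for 72 h at 37 °C. Placed on Formvar-carbon copper grids for 1 min, rinsed, and negatively stained with 1 % uranyl acetate. TEM at 40k magnification, 100 kV.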

Data set [3] has the same target. The experiment in a line: Inhibition of unfolded tau 2N4R (unknown origin) aggregation expressed in Escherichia coli Rosetta BL21 cells assessed as reduction in short and fine needle like fibrils at 100 uM measured after 72 hrs by TEM analysis. Summed up: as §2
The nature of data set [4]: Cytotoxicity against human M17D cells expressing doxycyclin-inducible alpha-syn-S3K::YFP inclusion-prone fusion protein assessed as reduction in cell confluency at 20 to 40 uM treated with compound starting from 24 hrs post plating followed by doxycyclin addition at 48 hrs and measured 96 hrs post plating by Incucyte-based analysis. The class given is toxicity. The conditions noted are these: 72 h, dose 20-40 µM. The method, boiled down: (§3)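 Dox-inducible M17D-TR/αS-3K::YFP neuroblastoma cells seeded at 30,000 per well. Compound added 24 h after plating at 1.25–40 μM, with 0.1 % DMSO as vehicle. Dox at 1 μg/mL final was added at 48 h. At 96 h, Incucyte imaging gave confluence fold change vs vehicle. N = 2 independent experiments, 6–12 wells total. Mean ± SD, one-way ANOVA with Dunnett's test.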

In data set [5] the target is Alpha-synuclein (Homo sapiens) (UniProt P37840). The experiment in a line: Inhibition of alpha-syn inclusion formation in human M17D cells expressing doxycyclin-inducible alpha-syn-S3K::YFP inclusion-prone fusion protein assessed as reduction in inclusions treated with compound starting from 24 hrs post plating followed by doxycyclin addition at 48 hrs and measured 96 hrs post plating by Incucyte-based analysis. It is filed as cell-based. The conditions noted are these: time 72.0 hrs. Summed up:
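M17D-TR/αS-3K::YFP cells seeded at 30,000 per well and dosed 24 h post-plating at 1.25–40 μM (vehicle 0.1 % DMSO). Transgene induced at 48 h with dox at 1 μg/mL final. At 96 h, Incucyte analysis of punctate YFP inclusions, expressed as fold change vs DMSO. Two independent experiments, 6–12 wells total, mean ± SD, Dunnett's post-hoc test.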

For data set [6] the target is unchanged. The experiment in a line: Inhibition of recombinant alpha-Synuclein (unknown origin) aggregation assessed as reduction in fluorescence intensity by measuring residual activity at 100 uM measured every 20 mins for 40 to 70 hrs by Thioflavin T based fluorescence analysis relative to control. The conditions noted are these: time 40-70 hrs. Summed up: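 Recombinant α-syn (2 μM final) in 10 mM PBS pH 7.4 with 0.5 mM SDS and 300 mM NaCl. Compound at 100 μM final, ThT 20 μM, one borosilicate bead per well. Read at 37 °C every 20 min after 10 s shaking, ex 440/em 485 nm, for 40–70 h. Background was ThT plus 0.25 % DMSO without protein. Plateau fluorescence expressed as % of control, triplicates, mean ± SEM.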

Data set [7] is described as follows: Cytotoxicity against human M17D cells expressing doxycyclin-inducible alpha-syn-S3K::YFP inclusion-prone fusion protein assessed as reduction in cell confluency at <20 uM treated with compound starting from 24 hrs post plating followed by doxycyclin addition at 48 hrs and measured 96 hrs post plating by Incucyte-based analysis. It is filed as toxicity. To be noted: 72 h. The method, boiled down:
as §3

Data set [8] addresses T1, Microtubule-associated protein tau. As to the kind of experiment: Inhibition of unfolded tau 2N4R (unknown origin) aggregation expressed in Escherichia coli Rosetta BL21 cells assessed as reduction in formation of large dense accumulation of tau fibrils at 100 uM measured after 72 hrs by TEM analysis. The method, boiled down:
as §2

The target is the same in data set [9]. As to the kind of experiment: Inhibition of unfolded tau 2N4R (unknown origin) aggregation expressed in Escherichia coli Rosetta BL21 cells assessed as appearance of rounded structures at 100 uM measured after 72 hrs by TEM analysis. The method, boiled down:
as §2

For data set [10], the target named is Alpha-synuclein (Homo sapiens) (UniProt P37840). As to the kind of experiment: Inhibition of recombinant alpha-Synuclein (unknown origin) aggregation assessed as reduction in protein fibril formation at 100 uM measured after 68 hrs by TEM analysis. The method, boiled down: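 α-Syn (2 μM) samples taken from the ThT kinetic runs after about 68 h at 37 °C, compound at 100 μM, vehicle 0.25 % DMSO. Applied to Formvar-carbon copper grids for 1 min, washed, and stained with 1 % uranyl acetate for 1 min. Imaged by TEM at 40k magnification, 100 kV.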

For data set [11], the target named is T1, Microtubule-associated protein tau. The experiment in a line: Inhibition of human tau 0N4R aggregation expressed in Escherichia coli Rosetta BL21 cells assessed as reduction in oligomer formation at 50 to 200 uM incubated for 10 mins in presence of 53W light exposure for 60 sec by PICUP assay. The conditions noted are these: dose 50-200 µM. Summed up:
as §1

Data set [12] concerns the target Alpha-synuclein (Homo sapiens) (UniProt P37840). The experiment in a line: Inhibition of recombinant alpha-Synuclein (unknown origin) aggregation assessed as reduction in fluorescence intensity measured every 20 mins for 40 to 70 hrs by Thioflavin T based fluorescence analysis. To be noted: dose 3.125-25 µM, time 40-70 hrs.
For data set [13] the target is unchanged. As to the kind of experiment: Inhibition of recombinant alpha-Synuclein (unknown origin) aggregation assessed as reduction in oligomer formation at compound-protein ratio of 1:0.6 incubated for 10 mins in presence of 53W light exposure for 1 sec by PICUP assay. Summed up:
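α-Syn (60 μM) in 10 mM phosphate buffer was cross-linked with Ru(bpy)3 (300 μM) and ammonium persulfate (6 mM), compound at 50, 100 or 200 μM. Light from a 53 W incandescent bulb for 1 s. Laemmli/2-mercaptoethanol added, then 95 °C for 10 min. Samples run on 16 % SDS-PAGE with Coomassie stain; oligomer bands at 35–40 kDa assessed. Controls lacked light or Ru(bpy)3.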

Data set [14] has as its target T1, Microtubule-associated protein tau. As to the kind of experiment: Inhibition of arachidonic acid-induced full-length four-repeat tau 2N4R (unknown origin) aggregation measured upto 19 hrs by TEM analysis.
In data set [15] the target is Alpha-synuclein (Homo sapiens) (UniProt P37840). The experiment in a line: Inhibition of alpha-syn (unknown origin) aggregation assessed as reduction in fluorescence by Thioflavin-T based fluorescence analysis relative to control. The conditions noted are these: concentration not given here. The method, boiled down: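 Recombinant α-syn monomer (2 μM final, diluted from a 280 μM stock in 20 mM Tris-HCl pH 7.4) in 10 mM PBS pH 7.4 with 0.5 mM SDS and 300 mM NaCl, one glass bead per well. Compound 100 μM final, ThT 20 μM, 0.25% DMSO. Ex/em 440/485 nm, read every 20 min at 37 °C with shaking, 40–70 h. Triplicates. Plateau fluorescence as % of control, background-corrected.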

Data set [16] is described as follows: Cytotoxicity against human M17D cells expressing doxycyclin-inducible alpha-syn-S3K::YFP inclusion-prone fusion protein assessed as reduction in cell confluency at 5 to 40 uM treated with compound starting from 24 hrs post plating followed by doxycyclin addition at 48 hrs and measured 96 hrs post plating by Incucyte-based analysis. The class given is toxicity. The conditions noted are these: 72 h, dose 5-40 µM. Summed up:
as §3

SMILES strings stand for the structures. The source made the active and inactive calls. No cut-off for these calls is given here.

T1 sequence (P10636 whole entry): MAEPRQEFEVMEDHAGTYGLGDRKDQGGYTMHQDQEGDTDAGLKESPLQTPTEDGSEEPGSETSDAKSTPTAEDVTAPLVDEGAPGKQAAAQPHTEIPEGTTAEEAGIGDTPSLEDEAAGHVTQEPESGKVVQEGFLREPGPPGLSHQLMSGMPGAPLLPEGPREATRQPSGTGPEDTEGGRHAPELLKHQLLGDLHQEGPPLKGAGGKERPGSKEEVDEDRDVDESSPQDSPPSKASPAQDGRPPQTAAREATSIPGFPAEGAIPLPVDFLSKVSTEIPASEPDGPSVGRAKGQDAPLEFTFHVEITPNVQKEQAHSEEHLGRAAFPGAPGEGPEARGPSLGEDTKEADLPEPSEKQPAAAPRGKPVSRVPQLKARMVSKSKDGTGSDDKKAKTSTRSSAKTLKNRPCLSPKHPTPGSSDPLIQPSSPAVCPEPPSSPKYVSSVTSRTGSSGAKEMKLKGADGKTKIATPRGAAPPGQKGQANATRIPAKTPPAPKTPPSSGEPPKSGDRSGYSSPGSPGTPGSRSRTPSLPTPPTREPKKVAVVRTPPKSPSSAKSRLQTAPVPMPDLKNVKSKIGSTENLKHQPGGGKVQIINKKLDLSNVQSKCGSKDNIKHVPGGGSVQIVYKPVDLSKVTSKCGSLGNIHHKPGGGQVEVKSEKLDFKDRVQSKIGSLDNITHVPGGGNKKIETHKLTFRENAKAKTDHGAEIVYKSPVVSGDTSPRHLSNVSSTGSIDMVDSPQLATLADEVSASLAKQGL

Take `O=C(Nc1ccc([N+](=O)[O-])cc1)Nc1ccc2[nH]ccc2c1`: the inhibition result in data set [1] and in [11] was “inactive” in each case. Moreover, the inhibition result in [2], in data set [3], in [5], in data set [8], in data set [9] and in data set [10] was “Active” in each case. The Activity result in [4] is “Toxic”; in data set [6], 2.9%; in data set [7] it was “Non-Toxic”.
Consider `O=C(Nc1ccc([N+](=O)[O-])cc1)Nc1cccc2[nH]ccc12`, for which the inhibition entry in data set [12] is “Dose-Dependent Effect”. In addition, the inhibition entry in data set [1] and in data set [11] was “inactive” in each case. Besides, the inhibition entry in data set [2], in data set [3], in data set [5], in data set [8], in data set [9] and in data set [10] was “Active” each time. Moreover, the inhibition result in data set [13] is “Active”. In addition, the results for the Activity entry in [4], in data set [6] and in data set [7] were “Toxic”, 4% and “Non-Toxic”, respectively.
In data set [14], `CCC(/C=C1\Sc2ccc(OC)cc2N1CCO)=C\c1sc2ccc(OC)cc2[n+]1CCO` returned a half-inhibitory concentration (IC50) of 300 nM.
On to `O=C(O[C@@H]1Cc2c(O)cc(O)cc2O[C@@H]1c1cc(O)c(O)c(O)c1)c1cc(O)c(O)c(O)c1`, for which the inhibition in data set [15] was 90%.
As to `O=C(Nc1ccc([N+](=O)[O-])cc1)Nc1ccc2cc[nH]c2c1`, the inhibition entry in data set [1] and in data set [11] was “inactive” throughout. For the same molecule, the inhibition entry in data set [2], in data set [3], in data set [8], in [9] and in [10] was “Active” in each case. For the same molecule, the Activity result in [16] is “Toxic”; in data set [6], 3.6%. Also, in [5], the inhibition result was “Dose-Dependent Effect”.
